# In the library only some 3.7% were active in any assay of this set; here they are far more common.
# KCNK3 inh – human KCNK3 channel inhibition, primary screen; B-score at 10 µM; O14649; AID 602410; CHO-KCNK3 thallium flux, FluxOR fluorescence; hits give low values; 340,000 compounds, 0.84% hits;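 active = B-score under library mean minus 4 SD, starting fluorescence ratio at most library mean plus 5 SD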;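 note: more negative B-score means stronger inhibition of thallium flux through KCNK3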
# Kir21 block – blocks the mouse Kir2.1 inward-rectifier potassium channel. 310,000 compounds, 0.85% hits. HEK293-Kir2.1, FluxOR thallium flux fluorescence; hits give low values. P35561. B-score at 10 µM;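 active = fluorescence ratio B-score at or below minus 3 SD of library scores, with starting-brightness B-score within 2 SD, cut at about -4.2 in these data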;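 note: channel flux triggered by added potassium and thallium sulfate stimulus; B-score of peak minus minimum fluorescence over baseline after thallium stimulus; more negative B-score means stronger Kir2.1 block with less thallium influx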
# KCNQ1 pot – potentiates or activates the human KCNQ1 potassium channel; CHO-K1 KCNQ1, thallium flux FluxOR fluorescence; hits give high values; B-score at 10 µM; 310,000 compounds, 0.35% hits; AID 2648;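 active = fluorescence ratio B-score, a plate-corrected score, at least three library SD, with initial intensity B-score within 5 SD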
# Target sequence (P51787 whole entry, looked up): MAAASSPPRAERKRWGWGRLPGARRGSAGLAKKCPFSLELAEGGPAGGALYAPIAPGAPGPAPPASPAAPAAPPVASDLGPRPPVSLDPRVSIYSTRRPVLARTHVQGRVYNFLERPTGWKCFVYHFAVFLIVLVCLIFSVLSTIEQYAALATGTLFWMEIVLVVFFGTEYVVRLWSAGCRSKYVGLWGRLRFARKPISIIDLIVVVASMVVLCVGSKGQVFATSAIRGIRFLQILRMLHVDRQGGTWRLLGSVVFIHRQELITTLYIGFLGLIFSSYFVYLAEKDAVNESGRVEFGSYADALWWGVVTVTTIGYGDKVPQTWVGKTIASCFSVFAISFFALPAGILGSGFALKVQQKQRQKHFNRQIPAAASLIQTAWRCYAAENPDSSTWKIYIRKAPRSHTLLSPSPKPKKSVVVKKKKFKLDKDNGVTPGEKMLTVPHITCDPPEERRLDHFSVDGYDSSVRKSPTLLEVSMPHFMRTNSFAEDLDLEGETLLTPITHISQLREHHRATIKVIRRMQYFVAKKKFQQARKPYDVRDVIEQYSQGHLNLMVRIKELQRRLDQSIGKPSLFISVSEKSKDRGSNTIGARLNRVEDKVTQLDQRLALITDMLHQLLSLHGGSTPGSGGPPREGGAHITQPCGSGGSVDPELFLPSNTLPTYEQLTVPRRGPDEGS
#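 Medium – assay buffer, equal DMSO in all wells · Material – CHO-K1 cell line with stable KCNQ1 potassium channel expression · Signal – kinetic FluxOR thallium fluorescence, 10-s 1-Hz baseline, 110-s post-stimulus read · Compound – single concentration per compound, DMSO matched to controls · Schedule – 37 °C overnight plating, 90-min dark dye load, 20-min compound pretreatment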
# hERG rescue – compounds protecting human hERG from proarrhythmic drug block; Q12809; 310,000 compounds, 0.51% hits; activation (rescue from dofetilide block), less the hit threshold, % at 10 µM; AID 1511; CHO-hERG, FluxOR thallium flux, dofetilide IC70 present;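 active = activation above the mean of controls blocked by dofetilide plus 5 SD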;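 note: thallium influx through hERG after potassium depolarization seen as dye fluorescence rise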
# KCNQ1 block – blocks the human KCNQ1 potassium channel | P51787 | CHO-K1 KCNQ1, FluxOR thallium flux fluorescence; hits give high values | B-score at 10 µM | 310,000 compounds, 1.3% hits | AID 2642;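 active = compounds whose thallium flux B-score, printed positive for inhibition, exceeds three library SD while starting fluorescence stays within three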;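 note: channel opened by potassium depolarization with thallium stimulus after 20 min compound exposure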
# KCNK9 block – inhibitors of human KCNK9 two-pore domain potassium channel; Q9NPC2; HEK293 KCNK9, FluxOR thallium flux fluorescence; hits give low values; B-score at 10 µM; 310,000 compounds, 1.2% hits; AID 488922;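 active = ratio B-score over 3 SD below the library mean, with starting fluorescence within 5 SD of its mean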;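 note: negative B-score means less thallium flux so channel inhibition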
# KCNK9 block conf – confirmation of human KCNK9 potassium channel inhibitors; AID 492992; 4,900 compounds, 43% hits; HEK293 KCNK9 cells, FluxOR thallium flux fluorescence; shares compounds with KCNK9 block; inhibition, % at 10 µM;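 active = thallium signal inhibited by more than 5 SD of the compound-free buffer control wells, on both duplicate plates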
# Kir21 sel – selectivity of KCNK9 modulators against mouse Kir2.1. AID 492993. 4,900 compounds, 4% hits. shares compounds with KCNK9 block. Kir2.1 cells, FluxOR thallium flux fluorescence. inhibition, % at 10 µM;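 active = thallium signal drop more than 5 SD beyond the mean of the no-compound control wells, seen in both duplicate plates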;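 note: signal is fluorescence rise after thallium addition divided by baseline fluorescence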
# KCNK9 uninduced – second check of KCNK9 modulator effects in non-induced HEK293 cells; 4,900 compounds, 40% hits; inhibition, % at 10 µM; FluxOR thallium flux; AID 492997; shares compounds with KCNK9 block;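 active = thallium signal drop beyond 5 SD of the untreated control mean, on both duplicate plates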
# A number is an active result; – = inactive; · = no result shown.
SMILES,KCNK3 inh,Kir21 block,KCNQ1 pot,hERG rescue,KCNQ1 block,KCNK9 block,KCNK9 block conf,Kir21 sel,KCNK9 uninduced
CC(NC(=O)Nc1nnc(C(F)(F)F)s1)N1C(=O)C2C3C=CC(C3)C2C1=O (stereo unspecified),–,–,–,–,–,–,·,·,·
CCOC(=O)Cn1cnc2scc(-c3ccc(C)c(C)c3)c2c1=O,–,–,–,–,–,–,–,–,–
Cc1ccc(S(=O)(=O)N2CCCCC2)cc1NC(=O)COC(=O)Cc1ccc(Cl)cc1,–,–,–,–,–,–,–,–,–
Cc1ccc(C2(c3ccccc3)NC(=O)N(CC(=O)NCc3ccccc3)C2=O)cc1C (stereo unspecified),–,·,·,·,·,·,·,·,·
c1ccc(CN2CCN(c3nc(-c4ccccc4)nc4ccccc34)CC2)cc1,–,–,–,–,–,-17,34%,–,28%
O=C(Cc1cccs1)Nc1ccc(F)cc1,–,–,–,–,–,–,·,·,·
CC(C)CCN(CC(=O)NC(C)(C)C)C(=O)C(=O)Nc1ccc2c(c1)OCCO2,–,–,–,–,–,–,·,·,·
O=C(COC(=O)c1c2c(nc3ccccc13)CCN(Cc1ccccc1)C2)Nc1c(F)cccc1F,–,–,–,–,–,-8.3,–,–,–
CSc1nc(C(=O)N2CCc3c([nH]c4ccccc34)C2c2ccccn2)cs1 (stereo unspecified),–,–,–,–,–,-9.7,49%,–,29%
CCCCCCCCCCOC(=O)Cn1c(COc2ccccc2OC)[n+](C)c2ccccc21,–,-17,–,–,–,-15,78%,84%,42%
Cc1onc(-c2c(Cl)cccc2Cl)c1C(=O)c1ccc(F)cc1,–,–,–,–,–,–,·,·,·
Cc1ccc([N+](=O)[O-])cc1N=Nc1c(C)[nH]n(C(N)=S)c1=O,–,–,–,–,–,–,·,·,·
CC1(C)Cc2cccc(OCC(=O)NCCOc3ccccc3)c2O1,–,–,–,–,–,–,·,·,·
COc1ccc(Br)cc1/C=C/C(=O)Nc1ccc2ccccc2c1,–,–,–,–,–,–,·,·,·
COc1ccc(OC)c(S(=O)(=O)N2CCC(C(=O)Nc3cc(C)ccc3C)CC2)c1,–,–,–,–,–,-10.3,–,–,–
CC1Cc2ccccc2N1Cc1ccc([N+](=O)[O-])cc1 (stereo unspecified),–,–,–,–,–,–,·,·,·
COc1ccc(-c2csc(Nc3cc(C)ccn3)n2)cc1OC,–,–,–,–,–,–,·,·,·
CCOc1cc(CNCCSc2nnnn2C)cc(Br)c1OCc1ccccc1F,–,–,–,–,–,-9.5,–,–,32%
C/C(=N\NC(=O)c1ccccc1F)c1ccc2c(c1)Nc1ccccc1S2,–,–,–,–,–,-15,–,–,28%
O=c1oc(-c2ccccc2)nc2c1C1(CCCCC1)Cc1ccccc1-2,–,–,–,–,–,–,·,·,·
O=C(NCc1ccco1)C(c1ccc(F)cc1)N(C(=O)Cc1cccs1)c1cccnc1 (stereo unspecified),–,–,–,–,–,–,·,·,·
Cc1ccccc1CN1CCN(c2nc3ccccc3s2)CC1,–,–,–,–,–,–,–,–,34%
O=C(COC(=O)CN1C(=O)C2CCCCC2C1=O)NNC(=O)c1ccc(Cl)cc1 (stereo unspecified),–,–,–,–,–,–,·,·,·
CCOC(=O)c1oc2ccccc2c1NC(=O)c1ccccc1OC,–,–,–,–,–,-8.94,34.0%,–,–
COc1cc(NC(=O)C2CCCN(S(=O)(=O)c3cccc4nsnc34)C2)cc(OC)c1 (stereo unspecified),–,–,–,–,–,–,–,–,–
SMILES,KCNK3 inh,Kir21 block,KCNQ1 pot,hERG rescue,KCNQ1 block,KCNK9 block,KCNK9 block conf,Kir21 sel,KCNK9 uninduced
Cc1nc(SC(C)C(=O)Nc2cccc(C(F)(F)F)c2)c2c(C)c(C(=O)O)sc2n1 (stereo unspecified),–,–,–,–,–,–,·,·,·
COC(=O)c1ccc(COc2cc(O)c3c(c2)OC(C)(C)CC3=O)cc1,–,–,–,–,–,–,·,·,·
COc1ccc(C2C=C(Nc3ccccc3)C(=O)N2c2ccccc2)cc1OC (stereo unspecified),–,–,–,–,–,-11,62%,–,34%
CCc1ccc(NC(=O)CSc2nc3ccccc3nc2N2CCCC2)cc1,–,–,–,–,6,–,–,–,–
Cc1noc(C)c1COc1cccc(C(=O)NC(C)(C)C)c1,–,–,–,–,–,–,·,·,·
Clc1cccc(N2CCN(Cc3nnc(-c4ccccc4)o3)CC2)c1,–,–,–,–,–,–,–,–,–
O=C(c1ccc(Cl)c(S(=O)(=O)N2CCOCC2)c1)N(c1ccccn1)C1CCCCC1,–,–,–,–,–,–,–,–,–
COc1cc(N2CCCC2)c(OC)cc1/C=C(/C#N)c1ccc(F)cc1,–,–,–,–,7,-11.7,50.0%,–,66.0%
O=C(NCc1ccncc1)c1ccccc1Nc1ccc(SC(F)F)cc1,–,–,–,–,–,–,·,·,·
CC(NC(=O)C1CCC(C(C)(C)C)CC1)C(c1ccccc1)N1CCOCC1 (stereo unspecified),–,–,–,–,–,–,–,–,–
CCOC(=O)Cn1cnc2scc(-c3ccc(C)cc3)c2c1=O,–,–,–,–,–,–,–,–,–
CCCN(CCC)S(=O)(=O)c1ccc(C(=O)N2CCCc3ccccc32)cc1,–,–,–,–,–,–,–,–,–
CCn1c(CSc2nc3ccccc3s2)nnc1SCC(N)=O,–,–,–,–,–,–,·,·,·
COc1ccc(-c2cc(C(=O)N3CCN(C(c4ccccc4)c4ccccc4)CC3)no2)cc1OC,–,–,–,–,–,–,·,·,·
Brc1ccc(Cn2c(-c3ccc(Br)o3)nc3ccccc32)o1,–,–,–,–,–,-8.76,–,–,32.5%
COc1cccc(C(=O)NC(C)c2ccc(-c3ccccc3)cc2)c1OC (stereo unspecified),–,–,–,–,–,–,–,–,–
COC(=O)c1sccc1NC(=S)N1CCC(C)CC1,–,–,–,–,–,–,·,·,·
CC(C)COc1ccc(-c2nnc(-c3ccco3)o2)cc1,–,–,–,–,–,–,·,·,·
O=C(Nc1cccc(Cl)c1)c1ccc2c(c1)SC1=NS(=O)(=O)CCN12,–,·,·,·,·,·,·,·,·
O=C(Nc1cccc(Cl)c1)C1CCCN(C2=NS(=O)(=O)c3ccccc32)C1 (stereo unspecified),–,·,·,·,·,·,·,·,·
Oc1[nH]c2ccccc2c1N=Nc1ccccn1,–,·,·,·,·,·,·,·,·

# Source: PubChem (Johns Hopkins Ion Channel Center)
